Test results as given in article PMC2606940 (The Journal of General Physiology, 2009).
Changes are numbered by the printed parent chain. Like-named read-outs stand apart in the source and are kept apart here.

Experiments:
[1] = molecular target: T1, CLC-0 E166G mutant (Torpedo marmorata, UniProt P21564, C212S/E166G); format: cell-based; settings: read-out: Apparent affinity (K1/2)
T1 sequence (P21564 1-805 E166G/C212S): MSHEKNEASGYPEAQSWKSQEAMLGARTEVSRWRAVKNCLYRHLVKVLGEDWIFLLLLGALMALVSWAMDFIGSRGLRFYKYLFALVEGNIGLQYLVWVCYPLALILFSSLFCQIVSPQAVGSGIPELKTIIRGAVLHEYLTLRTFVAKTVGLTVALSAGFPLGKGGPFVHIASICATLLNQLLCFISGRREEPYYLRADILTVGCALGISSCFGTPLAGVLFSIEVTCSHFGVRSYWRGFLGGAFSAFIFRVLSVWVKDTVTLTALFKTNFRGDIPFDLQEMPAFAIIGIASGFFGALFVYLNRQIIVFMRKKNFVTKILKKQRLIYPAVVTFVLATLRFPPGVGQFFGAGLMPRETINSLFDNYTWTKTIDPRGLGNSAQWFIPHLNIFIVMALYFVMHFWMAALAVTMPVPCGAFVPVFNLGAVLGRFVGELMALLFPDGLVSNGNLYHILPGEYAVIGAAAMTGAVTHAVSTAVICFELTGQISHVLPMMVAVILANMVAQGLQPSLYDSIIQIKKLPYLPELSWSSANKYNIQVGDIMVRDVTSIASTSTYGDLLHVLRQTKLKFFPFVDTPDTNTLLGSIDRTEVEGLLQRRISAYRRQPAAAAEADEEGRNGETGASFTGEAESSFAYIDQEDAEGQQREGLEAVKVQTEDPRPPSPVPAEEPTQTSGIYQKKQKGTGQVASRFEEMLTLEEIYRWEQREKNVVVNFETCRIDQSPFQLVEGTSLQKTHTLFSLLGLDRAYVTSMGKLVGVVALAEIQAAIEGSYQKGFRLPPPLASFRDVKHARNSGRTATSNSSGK
Procedure, shortened: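 CLC-0 mutants in the C212S background were transfected into HEK293 cells with lipofectamine and recorded 1–3 d later as excised inside-out patches. Both sides held 130 mM NaCl, 5 mM MgCl2, 10 mM HEPES and 1 mM EGTA, pH 7.4. CPA was perfused continuously onto the cytoplasmic face. Steady-state current over the last 10 ms was normalized to bracketing blocker-free controls and fitted to a Langmuir function for K1/2. Values are mean ± SEM of ~4–6 patches.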

[2] = molecular target: T2, CLC-0 E166S mutant (Torpedo marmorata, UniProt P21564, C212S/E166S); format: cell-based; settings: read-out: Apparent affinity (K1/2)
T2 sequence (P21564 1-805 E166S/C212S): T1 sequence (P21564 1-805 E166G/C212S) with G166S
Procedure, shortened: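 CLC-0 mutants (C212S background) were lipofectamine-transfected into HEK293 cells and recorded 1–3 d later from inside-out patches. Pipette and bath contained 130 mM NaCl, 5 MgCl2, 10 HEPES and 1 EGTA (pH 7.4). Test compound was perfused onto the cytoplasmic side. A +80 mV prepulse preceded steps to steady state. The last-10-ms current was normalized to bracketing blocker-free controls and fitted to a Langmuir function for K1/2.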

Compound | IC50 ([1]; −40 mV) [µM] | IC50 ([1]; −60 mV) [µM] | IC50 ([1]; −80 mV) [µM] | IC50 ([1]; −100 mV) [µM] | IC50 ([1]; −120 mV) [µM] | IC50 ([1]; −140 mV) [µM] | IC50 ([1]; −160 mV) [µM] | IC50 ([2]; −40 mV) [µM] | IC50 ([2]; −60 mV) [µM] | IC50 ([2]; −80 mV) [µM] | IC50 ([2]; −100 mV) [µM] | IC50 ([2]; −120 mV) [µM] | IC50 ([2]; −140 mV) [µM] | IC50 ([2]; −160 mV) [µM]
O=C(O)COc1ccc(Cl)cc1 [CPA, p-chlorophenoxy acetate] | 300 ± 20 | 180 ± 10 | 140 ± 10 | 150 ± 10 | 180 ± 20 | 240 ± 30 | 320 ± 30 | 641 ± 36 | 342 ± 15 | 179 ± 7 | 104 ± 4 | 58 ± 3 | 35 ± 2 | 21 ± 1
CCCCCCCC(=O)O [octanoate] | 225 ± 13 | 127 ± 8 | 85 ± 6 | 75 ± 6 | 82 ± 8 | 115 ± 14 | 175 ± 19 | 855 ± 37 | 403 ± 22 | 198 ± 11 | 100 ± 9 | 50 ± 3 | 26 ± 3 | 16 ± 2
